Screening results from PubChem BioAssay.
Rows were chosen to be rich in hits. Some 2.7% of all compounds tested hit in one or more screens of this group.
SIAE inh: inhibitors of human sialic acid acetylesterase SIAE; SIAE FP-Rh probe binding, fluorescence polarization; inhibition, % at 9.66 µM; actives 0.69% (n = 370,000);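 active means inhibition above a cutoff: mean of compounds within the control limits plus 3 SD of those, cut at about 17% in these data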
Target sequence (Q9HAT2 whole entry, looked up): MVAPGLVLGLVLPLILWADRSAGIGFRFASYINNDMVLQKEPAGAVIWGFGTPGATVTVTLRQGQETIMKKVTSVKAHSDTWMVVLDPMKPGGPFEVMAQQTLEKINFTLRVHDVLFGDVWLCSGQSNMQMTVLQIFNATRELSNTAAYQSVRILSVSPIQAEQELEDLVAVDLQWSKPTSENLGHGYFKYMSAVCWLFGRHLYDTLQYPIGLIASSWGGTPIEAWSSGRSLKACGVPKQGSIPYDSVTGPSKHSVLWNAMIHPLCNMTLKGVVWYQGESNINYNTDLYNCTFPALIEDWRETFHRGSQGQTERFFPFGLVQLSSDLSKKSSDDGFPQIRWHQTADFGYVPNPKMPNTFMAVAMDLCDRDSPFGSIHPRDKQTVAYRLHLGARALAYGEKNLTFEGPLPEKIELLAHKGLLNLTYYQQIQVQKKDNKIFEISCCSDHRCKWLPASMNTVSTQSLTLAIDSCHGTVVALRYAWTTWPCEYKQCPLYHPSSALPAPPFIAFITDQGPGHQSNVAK
PRMT1 FP inh: blocks human protein arginine methyltransferase 1 | Q99873 | recombinant PRMT1, activity-based probe fluorescence polarization | inhibition, % at 2.79 µM | actives 1.3% (n = 370,000);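 active means inhibition above about 21% made by adding two undisclosed values, limit read from the data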
PAD4 FP inh: inhibitors of human PAD4 | Q9UM07 | inhibition, % at 6.36 µM | AID 485272 | recombinant PAD4, RCA probe fluorescence polarization | actives 0.41% (n = 330,000);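 active means percent inhibition above a cutoff equal to the mean of all tested compounds plus 3 SD, cut at about 15% in these data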
RBBP9 inh: blocks human serine hydrolase RBBP9 | actives 0.2% (n = 220,000) | recombinant RBBP9, FP-Rh probe fluorescence polarization | O75884 | inhibition, % at 7.94 µM;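 active means inhibition above the campaign mean of all tested compounds plus 3 SD, cut at about 14% in these data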
Target sequence (O75884 whole entry, looked up): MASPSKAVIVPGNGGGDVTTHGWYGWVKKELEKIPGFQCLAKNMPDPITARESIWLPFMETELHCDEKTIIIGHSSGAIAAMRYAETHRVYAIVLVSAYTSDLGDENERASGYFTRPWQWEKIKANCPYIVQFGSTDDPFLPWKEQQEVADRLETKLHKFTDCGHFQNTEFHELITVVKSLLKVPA
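System: RBBP9 protein | Quantity: 2.5 µM RBBP9 dispensing solution, before mixing | Reagent: FP-Rh probe, 375 nM dispensing solution | Timing: Enzyme-compound preincubation 30 min, then probe labeling 45 min, 25 °C | Measured by: Fluorescence polarization | Read-out: % inhibition | Replication: One well per compound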
GSTO1 inh: blocks human GSTO1 in RBBP9 counter-screen; P78417; recombinant GSTO1, activity-based probe fluorescence polarization; inhibition, % at 5.96 µM; actives 1.1% (n = 300,000);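 active means inhibition above the campaign mean inhibition plus 3 SD, cut at about 35% in these data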
PRMT1 inh conf: confirmation of human PRMT1 inhibitors | shares compounds with PRMT1 FP inh | recombinant His-PRMT1, activity-based probe fluorescence polarization | inhibition, % at 2.79 µM | actives 42% (n = 3,300);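 active means mean inhibition across replicates above the hit cutoff derived for the earlier primary screen, cut at about 22% in these data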
Large screens that a line does not name were inactive (follow-up assays come after a bar, where shown).

CCCCn1c(N)c(S(=O)(=O)c2ccc(C)cc2)c2nc3ccccc3nc21	none
CC(=O)Nc1ccc(SCC(=O)c2c(N)n(Cc3ccccc3)c(=O)n(C)c2=O)cc1	PRMT1 FP inh 25 | PRMT1 inh conf inactive
NCCSSCCN	PRMT1 FP inh 80.0 (no result: RBBP9 inh) | PRMT1 inh conf 31.1
COCCCNC(=O)CSc1nc2sc(C(=O)OC)c(C)c2c(=O)n1N	none
O=C(CCNC(=O)c1ccc(Br)cc1)Nc1ccc(S(=O)(=O)N2CCCCC2)cc1	none (no result: PAD4 FP inh, RBBP9 inh, GSTO1 inh)
CCOc1cccc(N2C(=O)CC(NCc3ccc(S(N)(=O)=O)cc3)C2=O)c1 (stereo not drawn)	PRMT1 FP inh 45.9 | PRMT1 inh conf inactive
CN(C)CCC(=O)c1ccc2c(c1)OCO2	PRMT1 FP inh 35.8 | PRMT1 inh conf inactive
O=C(O)/C=C/C(=O)Nc1cccc2c1-c1ccccc1C2=O	PRMT1 FP inh 67 (no result: PAD4 FP inh, RBBP9 inh, GSTO1 inh) | PRMT1 inh conf inactive
Cc1cc(C)nc(SCC(=O)c2ccc(O)c(O)c2)n1	PRMT1 FP inh 49 (no result: RBBP9 inh) | PRMT1 inh conf 42
Cc1ccccc1NC(=O)c1ccc(Nc2c([N+](=O)[O-])cc([N+](=O)[O-])c3ccccc23)cc1	none
O=C(O)/C=C/C(=O)Nc1ccccc1-c1ccccc1NC(=O)/C=C/C(=O)O	PRMT1 FP inh 53 | PRMT1 inh conf 26
CC(=O)Cn1ncc(N2CCOCC2)cc1=O	none
O=C(NCC1CCCO1)c1ccc(C(=O)NCC2CCCO2)cc1 (stereo not drawn)	none
O=C1C=CC(=O)N1N(c1ccccc1)c1ccccc1	PRMT1 FP inh 50 | PRMT1 inh conf 96
O=C(Nc1cccc(S(=O)(=O)NC2=NCCC2)c1)c1ccc(OC(F)F)cc1	none (no result: RBBP9 inh, GSTO1 inh)
CCOCCCNC(=S)N(CCN(CC)CC)Cc1cc2cc3c(cc2[nH]c1=O)OCCO3	none (no result: RBBP9 inh)
COc1ccc(C(=S)N2CCCCCC2)cc1	PRMT1 FP inh 26 | PRMT1 inh conf inactive
N#Cc1c([N+](=O)[O-])cc([N+](=O)[O-])cc1S(=O)(=O)Cc1ccccc1	PRMT1 FP inh 72 (no result: RBBP9 inh, GSTO1 inh) | PRMT1 inh conf 61
CC1CCN(CCCCOc2ccccc2-c2ccccc2)CC1	none
O=C(O)/C=C/C(=O)c1ccc2c(c1)NC(=O)CO2	PRMT1 FP inh 34.8 | PRMT1 inh conf 46.9
CC1=CC(C)(C)NC(=S)N1c1cccc2cc(S(=O)(=O)O)ccc12	PRMT1 FP inh 39 | PRMT1 inh conf 45
COCC(=O)Oc1c(Sc2ccccc2[N+](=O)[O-])c(C)nn1C(C)(C)C	none
Cn1c(CNc2ccc(O)cc2)nc2ccccc21	PRMT1 FP inh 39 (no result: RBBP9 inh) | PRMT1 inh conf inactive
CC1(C)Cc2c(C#N)c(N)sc(=S)c2CS1	PRMT1 FP inh 31 | PRMT1 inh conf 41
CCOC(=O)c1ccc(N2C(=O)c3n[nH]c(-c4ccco4)c3C2c2cccc([N+](=O)[O-])c2)cc1 (stereo not drawn)	PRMT1 FP inh 60 | PRMT1 inh conf inactive
CC1=NN(c2ccccc2)C(=O)/C1=C/c1ccc(Cl)cc1	none (no result: PAD4 FP inh, RBBP9 inh, GSTO1 inh)
O=C(CSc1nc2ccccc2s1)Nc1cc(S(=O)(=O)N2CCOCC2)ccc1O	PRMT1 FP inh 38 | PRMT1 inh conf 40
C=CCNC(=O)CN1C(=O)C2C3c4ccccc4C(c4ccccc43)C2C1=O (stereo not drawn)	none
O=C(COc1ccc(Cl)cc1)Nc1ncc([N+](=O)[O-])s1	none (no result: PAD4 FP inh, GSTO1 inh)
COc1ccc(NC(=O)c2ccc(NC(=O)CN3CCN(c4ccc(O)cc4)CC3)cc2)cc1	PRMT1 FP inh 34 (no result: PAD4 FP inh, RBBP9 inh, GSTO1 inh) | PRMT1 inh conf inactive
O=C(Nc1ccccc1N1CCOCC1)C1Cc2ccccc2CN1C(=O)c1ccco1 (stereo not drawn)	none
COc1ccccc1CNC(=O)COC(=O)c1ccncc1	none (no result: RBBP9 inh, GSTO1 inh)
COc1cccc2[nH]c3ccccc3c(=O)c12	none (no result: SIAE inh, PRMT1 FP inh, RBBP9 inh)
CCOC(=O)c1c(/N=C/c2cccc([N+](=O)[O-])c2O)sc(C)c1C	PRMT1 FP inh 28.2 | PRMT1 inh conf inactive
CCC(C)NC(=O)c1cn(-c2cccc(OC)c2)c(=O)c2ccccc12 (stereo not drawn)	none (no result: RBBP9 inh)
COc1cc(-c2csc(N3CCOCC3)n2)cc(OC)c1OC	none
Cc1ccc(-c2csc(N)n2)s1	PRMT1 FP inh 76 | PRMT1 inh conf 28
Oc1ccccc1C(=S)N1CCCCC1	PRMT1 FP inh 36 | PRMT1 inh conf inactive
C=CCOC(=O)/C=C/C(=O)NC(N)=O	PRMT1 FP inh 76 | PRMT1 inh conf 69
C[n+]1c2n(c3ccccc31)N=C(c1ccc(Br)cc1)CS2	PRMT1 FP inh 57 | PRMT1 inh conf inactive
O=c1[nH]c(=S)[nH]c2nc(-c3cccs3)cc(C(F)(F)F)c12	none (no result: RBBP9 inh)
CCOc1cccc(OCCOCCOc2ccccc2C(C)=O)c1	none
CC(=O)c1ccc(-n2c(CCC(=O)O)ccc2-c2ccccc2)cc1	none (no result: RBBP9 inh)
COc1ccc(S(=O)(=O)Nc2ccc3c(c2)OCO3)cc1	none
Cc1c(Cc2ccc3c(c2)OCO3)sc(NC(=O)C2CC2)c1C(N)=O	PRMT1 FP inh 30 | PRMT1 inh conf inactive
CC(=NNC(=S)N1CCN(C2CCCCCC2)CC1)c1ccccn1	none (no result: PAD4 FP inh, RBBP9 inh, GSTO1 inh)
COc1ccccc1CNC(=O)Cc1ccc(OC)c(OC)c1	none (no result: RBBP9 inh)
Cc1ccc(NC(=O)CSc2ccc(-c3cccnc3)nn2)c(C)c1	PRMT1 FP inh 50.8 (no result: RBBP9 inh) | PRMT1 inh conf inactive
O=C(Nc1nc(=O)c2ccccc2s1)c1ccc(Cl)cc1	PRMT1 FP inh 32 | PRMT1 inh conf inactive
CCOC(=O)C1=C(C)N=c2s/c(=C\c3ccc(OCC(=O)O)cc3)c(=O)n2C1c1ccc(Cl)cc1 (stereo not drawn)	PRMT1 FP inh 30 (no result: PAD4 FP inh, RBBP9 inh, GSTO1 inh) | PRMT1 inh conf inactive
CCOC(=O)c1ccc(Nc2cc(C)nc(-c3ccccc3O)n2)cc1	none
CC1=C(SCCC#N)S/C(=C2\SC(C)=C(SCCC#N)S2)S1	PRMT1 FP inh 71 | PRMT1 inh conf 47
COc1ccc(-c2c[nH]c(=O)[nH]c2=O)cc1OC	none
O=C(O)CCC(=O)Nc1ccc(N2CCCCCC2)cc1	PRMT1 FP inh 31 | PRMT1 inh conf inactive
O=C(CSc1nc2[nH]c(=O)cc(O)c2s1)Nc1nccs1	PRMT1 FP inh 25 (no result: RBBP9 inh, GSTO1 inh) | PRMT1 inh conf inactive
O=C(/C=C/c1ccco1)NCc1ccc(F)cc1	PRMT1 FP inh 38 | PRMT1 inh conf inactive
CCn1c(C)c(CS(=O)(=O)c2ccccc2)[nH]c1=O	PRMT1 FP inh 69.3 | PRMT1 inh conf 72.6
CC(C)Cn1c(N)cc(=O)n(C)c1=O	none
Cc1cccc(C)c1NC(=O)C1CCCN1C(=O)Nc1cccc(F)c1 (stereo not drawn)	none (no result: RBBP9 inh)
Cc1ccc(NC(=O)c2ccccc2)cc1	none
